From PubChem
PvdQ inh: P. aeruginosa PvdQ acylase inhibition | purified PvdQ acylase, fluorescence plate reader | AID 488965 | inhibition, % at 10 µM | 340,000 tested, 0.063% active; in the data active = inhibition above about 30%, passing the limit was not always enough;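 also: 0% = vehicle neutral wells and 100% = reference inhibitor wells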
VIM-2 inh: blocks Pseudomonas aeruginosa VIM-2 metallo-beta-lactamase; purified VIM-2, nitrocefin hydrolysis, epi-absorbance fluorescence; inhibition, % at 5.6 µM; 290,000 tested, 0.89% active;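 active = inhibition above the mean of all tested compounds plus 3 SD, cutoff set per screening run, cut at about 7.5% in these data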;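 also: red hydrolysis product quenches plate fluorescence so inhibitors raise well fluorescence; 0% = enzyme with DMSO and 100% = DMSO without enzyme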
IMP-1 inh-1: blocks Pseudomonas aeruginosa IMP-1 metallo-beta-lactamase. purified IMP-1, nitrocefin hydrolysis, epi-absorbance fluorescence. inhibition, % at 5.6 µM. 290,000 tested, 0.45% active. AID 1556;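 active = inhibition above the mean plus 3 SD of all compounds in the same screening run, cut at about 4.5% in these data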;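 also: 0% = IMP-1 with DMSO and 100% = DMSO wells lacking enzyme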
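Assay system: purified recombinant IMP-1 beta-lactamase. Input: IMP-1 0.2 nM before substrate addition. Buffer or medium: Zinc- and detergent-supplemented HEPES buffer, pH 7.1. Schedule: 25 °C, 15 min preincubation, 25 min reaction. Signal: Epi-absorbance fluorescence, 480 nm excitation, 530 nm emission. Evaluation: percent inhibition from optical density relative to buffer-blank wells.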
FID counter: displaces DNA intercalator in HCV helicase counter-screen. inhibition, % at 7.9 µM. DNA fluorescent intercalator displacement, fluorescence. 290,000 tested, 0.17% active; in the data active = inhibition above about 37%;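 also: 0% = vehicle and 100% = reference compound; higher means more ethidium bromide displaced from hairpin DNA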
RAD54 branch: RAD54 (human) branch migration inhibition. Q92698. RAD54 Holliday junction branch migration, FAM/BHQ fluorescence. inhibition, % at 10.4 µM. 360,000 tested, 0.14% active;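 active = mean normalized replicate activity at least 40 and at least half of replicates scoring 40 or more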;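 also: 0% = median of neutral control wells and 100% = median of positive control wells; inhibitors cause a drop in the FAM fluorescence signal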
IMP-1 inh-2: blocks IMP-1 metallo-beta-lactamase in VIM-2 selectivity screen; shares compounds with VIM-2 inh; purified IMP-1, nitrocefin hydrolysis, epi-absorbance fluorescence; inhibition, % at 5.6 µM; 1,300 tested, under 10 active; AID 1856; call rule not given here;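 also: 0% = enzyme with vehicle and 100% = vehicle without enzyme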
VIM-2 FRET inh: inhibits VIM-2 in FRET assay to exclude epi-absorbance artifacts. shares compounds with VIM-2 inh. purified VIM-2, CCF2 FRET substrate hydrolysis. inhibition, % at 5.6 µM. 1,300 tested, 23% active;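 active = inhibition above the mean of all tested compounds plus 3 SD, cut at about 19% in these data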;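 also: 0% = VIM-2 plus DMSO and 100% = no enzyme wells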
TEM-1 counter: TEM-1 inhibition, counter-screen for VIM-2 inhibitors | 1,300 tested, 3% active | inhibition, % at 5.6 µM | Purified TEM-1, nitrocefin hydrolysis, epi-absorbance fluorescence | shares compounds with VIM-2 inh;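 active = inhibition above that campaign's mean inhibition plus 3 SD, cut at about 0.46% in these data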;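 also: 0% = TEM-1 with DMSO and 100% = TEM-1 with 100 µM potassium clavulanate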
Target sequence (P62593 whole entry, looked up): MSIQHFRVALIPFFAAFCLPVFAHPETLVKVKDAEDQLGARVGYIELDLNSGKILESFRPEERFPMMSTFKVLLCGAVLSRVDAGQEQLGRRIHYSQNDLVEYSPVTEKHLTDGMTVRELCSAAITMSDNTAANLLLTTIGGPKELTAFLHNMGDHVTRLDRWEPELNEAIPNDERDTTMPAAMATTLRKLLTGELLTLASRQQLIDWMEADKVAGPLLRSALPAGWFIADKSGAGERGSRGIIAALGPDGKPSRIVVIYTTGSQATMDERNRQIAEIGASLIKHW
VIM-2 inh conf: confirmation of P. aeruginosa VIM-2 metallo-beta-lactamase inhibitors; AID 2187; shares compounds with VIM-2 inh; inhibition, % at 5.6 µM; purified VIM-2, nitrocefin hydrolysis, epi-absorbance; 1,300 tested, 96% active;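 active = inhibition of the VIM-2 beta-lactamase enzyme above about 11% from the earlier first-round screen, limit read from the data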;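 also: 0% = VIM-2 with DMSO and 100% = buffer wells without enzyme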
Active calls of the source: *; x = no result shown. The list is not random: actives were taken first. Their share in the collection is about 1%.

SMILES | PvdQ inh | VIM-2 inh | IMP-1 inh-1 | FID counter | RAD54 branch | IMP-1 inh-2 | VIM-2 FRET inh | TEM-1 counter | VIM-2 inh conf
CSc1nc(SC(C)C(=O)O)c2c3c(sc2n1)COC(C)(C)C3 (stereo not given) | -10.6 | 7.3 | -0.8 | -28.5 | 0.0 | x | x | x | x
O=C(CSc1nnc(NC(=O)c2ccccc2[N+](=O)[O-])s1)NCc1ccco1 | 5.2 | 40.8* | -2.4 | -2.1 | -11.9 | -3.4 | 64.0* | -7.0 | 45.7*
Cc1ccc(-c2cn3c(=S)[nH]nc3s2)cc1 | -12.2 | 44.9* | -3.7 | -6.8 | x | -3.6 | 69.0* | -6.1 | 54.5*
Cc1cc(OCC(=O)NC2CC(C)(C)NC(C)(C)C2)c2c(C)c(C)c(=O)oc2c1 | 2.2 | 13.5* | 0.9 | 13.1 | 22.4 | -3.9 | 2.1 | -6.8 | 17.6*
C[C@@H]1CCCCO[C@H](CN(C)C(=O)CCC(F)(F)F)[C@@H](C)CN([C@H](C)CO)C(=O)c2cc(NS(=O)(=O)c3ccc(F)cc3)ccc2O1 | x | x | x | x | 3.3 | x | x | x | x
COc1ccc(-c2csc(NC(=O)c3ccccc3Br)c2C(=O)O)cc1 | 0.9 | -1.8 | -2.8 | -9.3 | -14.7 | x | x | x | x
Cc1c(OCC(=O)NCCN2CCOCC2)ccc2c3c(c(=O)oc12)CCC3 | -0.3 | 26.9* | 0.5 | -7.0 | 7.1 | -1.8 | -3.0 | -9.5 | 31.2*
Cc1ccc(S(=O)(=O)Nc2ccc3c(c2)C(=O)N([C@H](C)CO)C[C@H](C)[C@@H](CN(C)Cc2ccc(C(=O)O)cc2)OCCCC[C@H](C)O3)cc1 | x | x | x | x | 5.3 | x | x | x | x
CC(Oc1cc2oc(=O)c3c(c2cc1Cl)CCC3)C(=O)NCC1CCC(C(=O)O)CC1 (stereo not given) | -9.9 | 6.8 | -0.9 | -48.2 | 3.8 | x | x | x | x
Cc1c(OCC(=O)NCCCN2CCOCC2)ccc2c3c(c(=O)oc12)CCCC3 | -5.3 | 12.5* | -2.0 | 4.5 | -1.2 | -2.8 | -5.7 | -8.2 | 21.7*
CCOc1ccc(C(=O)Nc2nnc(SCC(=O)NCC3CCCO3)s2)cc1OCC (stereo not given) | -7.1 | -1.3 | -2.8 | -12.9 | 4.3 | x | x | x | x
Cc1ccc(-n2[nH]c(C)c(C=Nc3ccc4[nH]c(=O)[nH]c4c3)c2=O)cc1 | -11.0 | 1.8 | -0.2 | -7.0 | x | x | x | x | x
Cc1cc(OCC(=O)Nc2cccnc2)c2c(C)cc(=O)oc2c1 | -16.1 | 20.5* | -1.1 | -15.4 | 16.7 | -3.1 | -2.6 | -8.0 | 33.2*
CC(=O)N1CN(CCCn2ccnc2)Cc2c1sc1c2CCCC1 | -12.8 | 26.5* | -5.0 | 18.2 | -1.0 | -2.4 | -7.8 | -5.2 | 46.1*
CCCn1c2ccc(C)cc2c2nnc(SCCN3CCCCC3)nc21 | -4.5 | 22.1* | -0.5 | -8.3 | -11.2 | -3.1 | -8.4 | -5.6 | 21.4*
C[C@@H]1CN([C@H](C)CO)C(=O)c2cc(NC(=O)Cc3ccccc3)ccc2O[C@@H]1CN(C)S(=O)(=O)c1ccccc1 | x | x | x | x | -1.4 | x | x | x | x
CC(NC(=O)C1C2C=CC(C2)C1C(=O)O)c1ccccc1 (stereo not given) | -6.4 | -0.7 | 2.4 | -2.4 | 4.1 | x | x | x | x
Cc1cc(OCC(=O)NCCCn2ccnc2)c2c(C)cc(=O)oc2c1 | -11.6 | 28.1* | -1.8 | 2.1 | 12.5 | -3.9 | -2.6 | -4.9 | 35.5*
CCCc1cc(=O)oc2cc(C)cc(OCC(=O)NCCCn3ccnc3)c12 | -7.1 | 24.5* | -3.8 | 11.0 | 4.6 | -2.5 | -9.1 | -5.1 | 38.5*
Cc1cc(=O)oc2cc(OCC(=O)N3CCC(C(N)=O)CC3)ccc12 | -4.5 | 1.9 | -1.4 | -3.7 | 1.0 | x | x | x | x
O=C(C[n+]1cc(-c2ccc(F)cc2)n2c1CCC2)Nc1nc(-c2ccccc2)cs1 | -8.5 | -4.8 | -4.1 | 16.2 | 4.5 | x | x | x | x
COc1cccc(N2CCc3c(C)nc4ccc(Cl)cc4c32)c1 | -17.4 | 21.9* | -2.2 | 1.6 | 19.0 | -3.7 | -4.8 | -5.9 | 29.5*
COc1ccc(C(=O)Oc2ccc[nH]c2=O)cc1 | 10.9 | 1.8 | -0.1 | 4.6 | x | x | x | x | x
C[C@@H]1CN([C@@H](C)CO)C(=O)c2cc(C3=CCCC3)cnc2O[C@@H]1CN(C)Cc1ccc(C(=O)O)cc1 | x | x | x | x | -8.5 | x | x | x | x
CCCc1cc(=O)oc2c3c(cc(OCC(=O)N4CCC[C@H]4C(=O)O)c12)OC(C)(C)CC3 | 0.0 | 45.4* | 0.1 | -27.2 | -1.7 | -3.0 | 70.7* | -5.4 | 50.3*
SMILES | PvdQ inh | VIM-2 inh | IMP-1 inh-1 | FID counter | RAD54 branch | IMP-1 inh-2 | VIM-2 FRET inh | TEM-1 counter | VIM-2 inh conf
O=C(CSc1nnc(NC(=O)c2ccccc2F)s1)NCc1ccco1 | -0.4 | 41.1* | -1.2 | -7.1 | -9.0 | -3.4 | 68.4* | -6.3 | 48.8*
CNC[C@H](CC1CCCCC1)NC[C@H](CO)NCCc1cccc(C(F)(F)F)c1 | 0.4 | 21.0* | -0.9 | 33.9 | 7.7 | -3.5 | -5.5 | -5.7 | 29.8*
CCCCN(C)C(=O)c1cc2c(Cl)nc3ccccc3c2s1 | -11.9 | 13.1* | -2.1 | -26.7 | -8.6 | -3.2 | 2.5 | -3.9 | 19.2*
COc1cccc(OCC(O)CN2CCC(CN3C(=O)c4cccc5cccc(c45)C3=O)CC2)c1 (stereo not given) | -4.5 | 14.1* | -0.9 | 14.0 | x | -4.0 | -0.9 | -4.3 | 22.1*
CCCNC(=O)Nc1ccc2c(c1)C(=O)N(C)[C@@H]1CC[C@H](CC(=O)NCCCN(C)C)O[C@H]1CO2 | x | x | x | x | 0.9 | x | x | x | x
O=[N+]([O-])c1cc(CN2CCCC2)c2cccnc2c1O | 7.5 | 38.3* | -4.9 | -7.3 | x | -2.9 | 3.2 | -6.1 | 44.5*
COc1ccc(CNc2ncnc3cc(Cl)ccc23)cc1OC | -3.5 | -2.1 | -3.0 | 0.6 | x | x | x | x | x
